SMILES strings stand for the structures.

In assay [1] the target is T1, Adenosine receptor A1 (Rattus norvegicus) (UniProt P25099).
T1 sequence (whole entry): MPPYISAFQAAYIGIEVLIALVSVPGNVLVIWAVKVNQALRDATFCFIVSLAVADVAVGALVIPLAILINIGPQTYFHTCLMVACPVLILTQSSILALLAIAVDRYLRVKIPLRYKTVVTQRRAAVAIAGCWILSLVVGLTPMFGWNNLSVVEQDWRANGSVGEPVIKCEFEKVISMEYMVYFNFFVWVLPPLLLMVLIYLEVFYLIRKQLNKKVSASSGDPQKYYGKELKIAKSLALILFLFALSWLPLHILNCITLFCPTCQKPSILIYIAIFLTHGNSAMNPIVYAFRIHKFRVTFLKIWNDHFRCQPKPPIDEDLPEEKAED
As to the kind of experiment: Displacement of specific [3H]DPCPX binding at rat cortical membrane (Adenosine A1 receptor) at concentration of […]. The method, boiled down: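 A1 binding used rat cortical membranes and [3H]DPCPX. Percentage displacement of specific binding was measured at one fixed test-compound concentration (n = 2-3).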

Assay [2] addresses Adenosine receptor A2a (Rattus norvegicus) (UniProt P30543). Kind of assay: Displacement of specific [3H]CGS-21680 binding in rat striatal membrane (Adenosine A2A receptor) at concentration of […]. Type of assay: cell membranes. The settings on record: Striatum. Put shortly:
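A2A binding used rat striatal membranes and [3H]CGS 21680. Percentage displacement of specific binding was measured at one fixed test-compound concentration (n = 2-3).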

Assay [3] addresses T2, Adenosine receptor A3 (Homo sapiens) (UniProt P0DMS8).
T2 sequence (whole entry): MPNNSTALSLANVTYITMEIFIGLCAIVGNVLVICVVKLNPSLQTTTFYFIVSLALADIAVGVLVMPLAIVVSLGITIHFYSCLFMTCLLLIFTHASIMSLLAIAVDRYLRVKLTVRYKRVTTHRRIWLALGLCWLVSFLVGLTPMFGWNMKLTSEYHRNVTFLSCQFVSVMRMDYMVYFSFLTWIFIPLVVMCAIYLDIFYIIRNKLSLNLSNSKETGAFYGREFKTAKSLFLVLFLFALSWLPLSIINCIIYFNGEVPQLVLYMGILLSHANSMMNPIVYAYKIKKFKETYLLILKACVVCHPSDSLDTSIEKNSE
As to the kind of experiment: Displacement of [125I]AB-MECA from human adenosine A3 receptor expressed in HEK 293 cells at […]. Format: cell-based. The settings on record: HEK293. The method, boiled down:
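Membranes from HEK 293 cells stably expressing the human A3 receptor were incubated with [125I]AB-MECA. Percentage displacement of specific binding was measured at a single test-compound concentration (n = 2-3).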

In assay [4] the target is T3, Adenosine receptor A3 (Homo sapiens, UniProt P0DMS8).
T3 sequence (P0DMS8 whole entry): T2 sequence (whole entry)
As to the kind of experiment: Displacement of specific [125I]AB-MECA binding at human adenosine A3 receptor expressed in HEK 293 cells. Format: cell-based, HEK293.

Assay [5] addresses T3, Adenosine receptor A3. Kind of assay: biochemical.

Chain of Adenosine receptor A2a (Rattus norvegicus) (P30543 whole entry): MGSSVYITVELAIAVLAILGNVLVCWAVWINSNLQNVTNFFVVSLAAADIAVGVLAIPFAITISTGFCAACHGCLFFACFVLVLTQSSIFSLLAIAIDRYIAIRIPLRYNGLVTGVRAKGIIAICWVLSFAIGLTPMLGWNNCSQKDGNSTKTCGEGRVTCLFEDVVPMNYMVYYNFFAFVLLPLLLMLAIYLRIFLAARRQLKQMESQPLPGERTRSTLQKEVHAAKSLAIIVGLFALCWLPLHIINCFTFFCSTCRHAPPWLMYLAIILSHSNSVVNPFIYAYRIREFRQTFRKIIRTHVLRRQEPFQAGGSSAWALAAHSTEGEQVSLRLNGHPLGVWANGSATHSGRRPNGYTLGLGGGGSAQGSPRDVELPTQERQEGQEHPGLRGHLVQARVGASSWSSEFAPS

In the case of `CC(=O)N(C(C)=O)c1nc(-c2ccccn2)cc2ccccc12`, the Displacement in assay [1] worked out at 34%; in assay [2] it was 18%. On to `Nc1nc(-c2ccccn2)cc2ccccc12`, for which the Displacement amounted to 19% in assay [1], 17% in assay [3] and 28% in assay [2]. Turning to `Cc1cccc(C(=N)Nc2nc(-c3ccccn3)cc3ccccc23)c1`, the figures for the Displacement in assay [1] and in assay [2] were 43% and 0%, respectively.

Turning to `COc1nc(-c2ccccn2)cc2ccccc12`, the Displacement in assay [2] was determined as 19%. As for `Cc1ccc(C(=N)Nc2nc(-c3ccccn3)cc3ccccc23)cc1`, the Displacement in assay [1] was found to be 12%; in assay [2] it was 34%.

With `Cc1cccc(C)c1C(=O)N(C(=O)c1c(C)cccc1C)c1nc(-c2ccccn2)cc2ccccc12`, the Displacement in assay [1] and in assay [2] was 0% throughout. In turn, `Oc1nc(-c2ccccn2)cc2ccccc12` yielded a Displacement in assay [2] of 35%. `N=C(Nc1nc(-c2ccccn2)cc2ccccc12)c1ccccc1` gave a Displacement in assay [1] of 34%. Consider `N=C(Nc1nc(-c2ccccn2)cc2ccccc12)c1ccc(Cl)cc1`, for which the Displacement in assay [1] worked out at 20%; in assay [2] it was 7%. Consider `N=C(Nc1nc(-c2ccccn2)cc2ccccc12)c1ccc(Cl)c(Cl)c1`, for which the results for the Displacement in assay [1] and in assay [2] were 21% and 2%, respectively. Take `CCc1nc(-c2ccccn2)cc2ccccc12`: the Displacement was 30% in assay [1] and 25% in assay [2]. On to `COC(=O)C1=C2C=CN(C)C=C2c2nc(-c3ccccc3)nn2C1`, for which the Ki (usually the equilibrium dissociation constant of an inhibitor or competing ligand from its target) at Adenosine receptor A3 [4] was 172 nM. `c1ccc(-c2nc(-c3ccccn3)cc3ccccc23)cc1`: in assay [2], the Displacement is 31%.

As for `Clc1nc(-c2ccccn2)cc2ccccc12`, the Displacement in assay [1] was determined as 43%; in assay [2], 29%. The corresponding values for `COc1cccc(C(=N)Nc2nc(-c3ccccn3)cc3ccccc23)c1` are 43% and 0%. The compound `CSc1nc(-c2ccccn2)cc2ccccc12` showed a Displacement in assay [2] of 7%. The same measure, in the same setting: the figure for `CC(C(=O)c1ccccc1)c1nc(-c2ccccn2)cc2ccccc12` (stereo unspecified) is 5%.

Turning to `N=CNc1nc(-c2ccccn2)cc2ccccc12`, the Displacement in assay [1] was 47%. With `N=C(Nc1nc(-c2ccccn2)cc2ccccc12)c1cccc(Cl)c1`, the values for the Displacement in assay [1] and in assay [2] were 49% and 14%, respectively. As to `CS(=O)(=O)c1nc(-c2ccccn2)cc2ccccc12`, in assay [2], the Displacement is 54%.

As for `Nc1nc2ccc(Cl)cc2c2nc(-c3ccco3)nn12` [CGS-15943], the values for the Ki on Adenosine receptor A3 [4] and at Adenosine receptor A3 [5] were 143 nM and 7.9 nM, respectively.

With `COc1ccc(C(=N)Nc2nc(-c3ccccn3)cc3ccccc23)cc1`, the Displacement in assay [1] was 18%; in assay [2], 5%.

(Values after ChEMBL document CHEMBL1131133, “A novel class of adenosine A3 receptor ligands. 1. 3-(2-Pyridinyl)isoquinoline derivatives” (J Med Chem, 1998).)
